According to ChEMBL document CHEMBL4396914, “Discovery of new azoles with potent activity against Candida spp. and Candida albicans biofilms through virtual screening” (Eur J Med Chem, 2019):
Values after ≈ are worked out from the molar mass of the structure shown.

Columns and labels:
Pichia kudriavzevii = assay: Antifungal activity against azole-susceptible Candida krusei ATCC 6258 assessed as reduction in fungal growth incubated for 48 hrs by broth microdilution method; assay type: functional; settings: ATCC 6258, 48 h
Outline: (§1)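 CLSI broth microdilution in RPMI 1640 with MOPS at pH 7.0. Inoculum taken from 24-h Sabouraud subcultures, final 0.5-2.5×10^3 cfu/ml. Compounds in DMSO, twofold series 1024-0.125 µg/ml final. Incubated 48 h at 35 °C. MIC is the lowest concentration giving complete inhibition of visible growth. Fluconazole served as the reference.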

Candida albicans [1] = assay: Antifungal activity against azole-susceptible Candida albicans ATCC 90028 assessed as reduction in fungal growth incubated for 48 hrs by broth microdilution method; assay type: functional; settings: ATCC 90028, 48 h; outline: as §1
Candida parapsilosis = assay: Antifungal activity against azole-susceptible Candida parapsilosis ATCC 90018 assessed as reduction in fungal growth incubated for 48 hrs by broth microdilution method; assay type: functional; settings: Lodderomyces parapsilosis, ATCC 90018, 48 h; outline: as §1
Candida tropicalis = assay: Antifungal activity against azole-resistant Candida tropicalis assessed as reduction in fungal growth incubated for 48 hrs by broth microdilution method; assay type: functional
Outline: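 CLSI broth microdilution in RPMI 1640 (glutamine, no bicarbonate) buffered to pH 7.0 with MOPS. Azole-resistant clinical C. tropicalis isolate, stored at -80 °C in glycerol, subcultured twice on Sabouraud dextrose agar. Inoculum from 24-h subcultures, final 0.5 to 2.5×10^3 cfu/ml. Compounds in DMSO, twofold final 1024–0.125 µg/ml. Incubated 35 °C, 48 h. MIC = lowest concentration fully inhibiting visible growth.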

U-937 = assay: Cytotoxicity against human U937 cells assessed as cell viability at 0.125 to 32 ug/ml incubated for 24 to 48 hrs by MTT assay; assay type: cell-based
Outline: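 MTT assay on U937 monocytic cells, 4×10³ cells/well, in RPMI-1640 with 10% FBS. Eight concentrations, 0.125-32 µg/ml, DMSO ≤0.32% v/v, each in triplicate. Exposure 24 or 48 h at 37 °C, 5% CO₂, then MTT for 4 h. Formazan dissolved in SDS/DMF, absorbance read at 570 nm. Viability calculated relative to untreated cells.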

Candida albicans [2] = assay: Antibiofilm activity against Candida albicans SC5314 assessed as inhibition of biofilm formation by turbidity based visual inspection method; assay type: functional
Outline: (§2)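 C. albicans SC5314 biofilms grown on a 96-peg lid (Calgary device, MBEC protocol) from 10^6 cfu/ml inoculum for 24 h at 37 °C. Pegs rinsed in 0.9% saline, then challenged 24 h at 35 °C with twofold dilutions, 512-0.5 µg/ml. MBIC: no well turbidity by visual inspection. MBEC: pegs sonicated into RPMI/2% glucose, regrowth overnight, OD 550 nm plus visual turbidity.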

Candida albicans [3] = assay: Disruption of Candida albicans SC5314 pre-formed mature biofilm assessed as reduction in biofilm biomass incubated for 24 hrs by spectrophotometry; assay type: functional; outline: as §2

Structure (SMILES) | MIC (Pichia kudriavzevii) | MIC (Candida albicans [1]) | MIC (Candida parapsilosis) | MIC (Candida tropicalis) | Activity (U-937) | MBIC (Candida albicans [2]) | MBEC (Candida albicans [3])
Cl.O=C(CCC(=O)c1ccccc1)OC(Cn1ccnc1)c1ccc(Cl)cc1Cl (racemic) | 32 µg/mL | 16 µg/mL | 8 µg/mL | – | – | – | –
O=C(OC(Cn1ccnc1)c1ccc(Cl)cc1Cl)c1ccc(-c2ccc(-c3ccccc3)cc2)cc1 (racemic) | 256 µg/mL (≈ 499 µM) | 256 µg/mL (≈ 499 µM) | 256 µg/mL (≈ 499 µM) | – | – | – | –
Cc1ccc(C(=O)O/N=C(\Cn2ccnc2)c2ccc(Cl)cc2Cl)cc1 | 256 µg/mL (≈ 659 µM) | 128 µg/mL (≈ 330 µM) | 256 µg/mL (≈ 659 µM) | – | – | – | –
Cl.O=C(OC(Cn1ccnc1)c1ccc(Cl)cc1Cl)c1ccc(N2CCOCC2)cc1 (racemic) | 256 µg/mL | 16 µg/mL | 32 µg/mL | – | – | – | –
Cl.O=C(OC(Cn1ccnc1)c1ccc(Cl)cc1Cl)c1cc2ccccc2[nH]1 (racemic) | 0.5 µg/mL | 0.125 µg/mL | 0.25 µg/mL | 1 µg/mL | Non-Toxic | 2 µg/mL | 128 µg/mL
Cl.O=C(CCCc1ccccc1)OC(Cn1ccnc1)c1ccc(Cl)cc1Cl (racemic) | 8 µg/mL | 2 µg/mL | 2 µg/mL | 32 µg/mL | – | 0.5 µg/mL | 64 µg/mL
Cl.O=C(O/N=C(\Cn1ccnc1)c1ccc(Cl)cc1Cl)c1ccc(Cl)cc1Cl | 64 µg/mL | 64 µg/mL | 64 µg/mL | – | – | – | –
CC(C)c1ccc(C(=O)OC(Cn2ccnc2)c2ccc(Cl)cc2Cl)cc1.Cl (racemic) | 128 µg/mL | 256 µg/mL | 128 µg/mL | – | – | – | –
Cl.O=C(OC(Cn1ccnc1)c1ccc(Cl)cc1Cl)C1CCCC1 (racemic) | 16 µg/mL | 1 µg/mL | 2 µg/mL | 8 µg/mL | – | 32 µg/mL | >1024 µg/mL
CC(C)c1ccc(C(=O)O/N=C(\Cn2ccnc2)c2ccc(Cl)cc2Cl)cc1.Cl | 32 µg/mL | 16 µg/mL | 16 µg/mL | – | – | – | –
COc1ccc(C(=O)OC(Cn2ccnc2)c2ccc(Cl)cc2Cl)cc1.Cl (racemic) | 16 µg/mL | 2 µg/mL | 1 µg/mL | 4 µg/mL | – | 1 µg/mL | 256 µg/mL
CC(C)(C)OC(=O)NCCCC(=O)OC(Cn1ccnc1)c1ccc(Cl)cc1Cl.Cl (racemic) | 128 µg/mL | 8 µg/mL | 16 µg/mL | – | – | – | –
N#Cc1ccc(C(=O)O/N=C(\Cn2ccnc2)c2ccc(Cl)cc2Cl)cc1 | 64 µg/mL (≈ 160 µM) | 128 µg/mL (≈ 321 µM) | 64 µg/mL (≈ 160 µM) | – | – | – | –
CCc1ccc(C(=O)O/N=C(\Cn2ccnc2)c2ccc(Cl)cc2Cl)cc1.Cl | 256 µg/mL | 128 µg/mL | 128 µg/mL | 8 µg/mL | – | – | –
Cl.O=C(O/N=C(\Cn1ccnc1)c1ccc(Cl)cc1Cl)c1ccc(Cl)cc1 | 64 µg/mL | 32 µg/mL | 32 µg/mL | – | – | – | –
O=C(O/N=C(\Cn1ccnc1)c1ccc(Cl)cc1Cl)c1ccc(-c2ccccc2)cc1 | 1 µg/mL (≈ 2.22 µM) | 1 µg/mL (≈ 2.22 µM) | 1 µg/mL (≈ 2.22 µM) | 256 µg/mL (≈ 568 µM) | Non-Toxic | 16 µg/mL | 256 µg/mL
Cl.N#Cc1ccc(C(=O)OC(Cn2ccnc2)c2ccc(Cl)cc2Cl)cc1 (racemic) | 64 µg/mL | 8 µg/mL | 4 µg/mL | 16 µg/mL | – | – | –
O/N=C(\Cn1ccnc1)c1ccc(Cl)cc1Cl | 256 µg/mL (≈ 948 µM) | 32 µg/mL (≈ 118 µM) | 32 µg/mL (≈ 118 µM) | – | – | – | –

Structure (SMILES) | MIC (Pichia kudriavzevii) | MIC (Candida albicans [1]) | MIC (Candida parapsilosis) | MIC (Candida tropicalis) | Activity (U-937) | MBIC (Candida albicans [2]) | MBEC (Candida albicans [3])
Cl.O=C(O/N=C(\Cn1ccnc1)c1ccc(Cl)cc1Cl)c1ccc([N+](=O)[O-])cc1 | 64 µg/mL | 64 µg/mL | 16 µg/mL | – | – | – | –
CCc1ccc(C(=O)OC(Cn2ccnc2)c2ccc(Cl)cc2Cl)cc1.Cl (racemic) | 256 µg/mL | 256 µg/mL | 256 µg/mL | – | – | – | –
CSc1ccc(C(=O)O/N=C(\Cn2ccnc2)c2ccc(Cl)cc2Cl)cc1.Cl | 64 µg/mL | 2 µg/mL | 2 µg/mL | 16 µg/mL | – | 2 µg/mL | 256 µg/mL
O=C(O/N=C(\Cn1ccnc1)c1ccc(Cl)cc1Cl)c1ccccc1 | 32 µg/mL (≈ 85.5 µM) | 32 µg/mL (≈ 85.5 µM) | 32 µg/mL (≈ 85.5 µM) | – | – | – | –
Cl.O=C(O/N=C(\Cn1ccnc1)c1ccc(Cl)cc1Cl)c1ccc2ccccc2c1 | 256 µg/mL | 256 µg/mL | 256 µg/mL | – | – | – | –
C[C@@H]1[C@H](O)[C@@H](C)/C=C/C=C/C=C/C=C/C=C/C=C/C=C/[C@H](O[C@@H]2O[C@H](C)[C@@H](O)[C@H](N)[C@@H]2O)C[C@@H]2O[C@](O)(C[C@@H](O)C[C@@H](O)[C@H](O)CC[C@@H](O)C[C@@H](O)CC(=O)O[C@H]1C)C[C@H](O)[C@H]2C(=O)O [AMPHOTERICIN B] | – | – | – | – | – | 4 µg/mL | 256 µg/mL
Cl.O=C(OC(Cn1ccnc1)c1ccc(Cl)cc1Cl)C1CCCCC1 (racemic) | 32 µg/mL | 8 µg/mL | 4 µg/mL | 16 µg/mL | – | – | –
CC(C)(C)c1ccc(C(=O)O/N=C(\Cn2ccnc2)c2ccc(Cl)cc2Cl)cc1 | 4 µg/mL (≈ 9.3 µM) | 4 µg/mL (≈ 9.3 µM) | 4 µg/mL (≈ 9.3 µM) | 64 µg/mL (≈ 149 µM) | – | 128 µg/mL | 256 µg/mL
Cl.O=C(O/N=C(\Cn1ccnc1)c1ccc(Cl)cc1Cl)c1ccc2ccccc2n1 | 256 µg/mL | 128 µg/mL | 256 µg/mL | – | – | – | –
OC(Cn1cncn1)(Cn1cncn1)c1ccc(F)cc1F [FLUCONAZOLE] | 32 µg/mL (≈ 104 µM) | 0.5 µg/mL (≈ 1.63 µM) | 0.5 µg/mL (≈ 1.63 µM) | 512 µg/mL (≈ 1670 µM) | – | – | –
O=C(/C=C/c1ccccc1)O/N=C(\Cn1ccnc1)c1ccc(Cl)cc1Cl | 4 µg/mL (≈ 9.99 µM) | 2 µg/mL (≈ 5 µM) | 2 µg/mL (≈ 5 µM) | 64 µg/mL (≈ 160 µM) | – | 128 µg/mL | 512 µg/mL
Cl.O=C(O/N=C(\Cn1ccnc1)c1ccc(Cl)cc1Cl)c1ccc(-c2ccc(-c3ccccc3)cc2)cc1 | 256 µg/mL | 128 µg/mL | 128 µg/mL | – | – | – | –
OC(Cn1ccnc1)c1ccc(Cl)cc1Cl (centres undefined) | 128 µg/mL (≈ 498 µM) | 8 µg/mL (≈ 31.1 µM) | 4 µg/mL (≈ 15.6 µM) | 256 µg/mL (≈ 996 µM) | – | – | –
O=C(Cn1ccnc1)c1ccc(Cl)cc1Cl | 256 µg/mL (≈ 1000 µM) | 128 µg/mL (≈ 502 µM) | 32 µg/mL (≈ 125 µM) | – | – | – | –
CSc1ccc(C(=O)OC(Cn2ccnc2)c2ccc(Cl)cc2Cl)cc1.Cl (racemic) | 28 µg/mL | 8 µg/mL | 16 µg/mL | – | – | – | –
Cl.O=C(O/N=C(\Cn1ccnc1)c1ccc(Cl)cc1Cl)c1cc2ccccc2[nH]1 | 256 µg/mL | 128 µg/mL | 128 µg/mL | 256 µg/mL | – | – | –
Cl.O=C(OC(Cn1ccnc1)c1ccc(Cl)cc1Cl)c1ccc(C(F)(F)F)cc1 (racemic) | 256 µg/mL | 256 µg/mL | 256 µg/mL | – | – | – | –
O=C(O/N=C(\Cn1ccnc1)c1ccc(Cl)cc1Cl)C1CCCCC1 | 64 µg/mL (≈ 168 µM) | 64 µg/mL (≈ 168 µM) | 64 µg/mL (≈ 168 µM) | – | – | – | –
